{
  "source": "ChEMBL document CHEMBL4396917",
  "about": "“Synthesis and biological evaluation of novel benzylidene-succinimide derivatives as noncytotoxic antiangiogenic inhibitors with anticolorectal cancer activity in vivo” (Eur J Med Chem, 2019)",
  "key": {"[1]": {"system": "HUVEC", "assay": "Induction of apoptosis in VEGF-stimulated HUVEC assessed as necrotic cells at 10 uM after 24 hrs by Annexin V-FITC/propidium iodide staining based flow cytometric analysis (reference value: 12.1%)", "assay_type": "cell-based", "conditions": "human", "how_it_was_run": "(§1)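 HUVECs plated at 5×10^5 per well and treated 24 h with 1, 5, 10 or 20 μM. Detached and adherent cells were pooled, washed in ice-cold PBS and resuspended in fresh medium. 1×10^5 cells were stained with annexin-V-FITC in annexin-V buffer for 20 min in the dark, then PI (50 μg/mL) was added. Read-out by flow cytometry.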"}, "[2]": {"system": "HT-29", "assay": "Induction of apoptosis in human HT-29 cells assessed as necrotic cells at 10 uM after 24 hrs by Annexin V-FITC/propidium iodide staining based flow cytometric analysis (reference value: 3.9%)", "assay_type": "cell-based", "conditions": "ht-29, 24 h"}, "[3]": {"system": "HT-29", "assay": "Induction of apoptosis in human HT-29 cells assessed as early apoptotic cells at 20 uM after 24 hrs by Annexin V-FITC/propidium iodide staining based flow cytometric analysis (reference value: 1.9%)", "assay_type": "cell-based", "conditions": "ht-29, 24 h"}, "[4]": {"system": "HUVEC", "assay": "Antiinvasive activity in HUVEC assessed as inhibition of VEGF-induced cell invasion at 5 uM after 6 hrs by crystal violet staining based transwell assay relative to control", "assay_type": "functional", "conditions": "Homo sapiens", "how_it_was_run": "(§2)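 Transwell: 1×10⁴ HUVECs in serum-free M200 in top chamber with vehicle or compound; bottom chamber M200 with 10% FBS; 6 h at 37°C; cells on membrane underside fixed in 4% paraformaldehyde, stained 0.1% crystal violet, imaged and counted.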"}, "[5]": {"target": "Mitogen-activated protein kinase 1 (Homo sapiens) (UniProt P28482)", "sequence (P28482 whole entry)": "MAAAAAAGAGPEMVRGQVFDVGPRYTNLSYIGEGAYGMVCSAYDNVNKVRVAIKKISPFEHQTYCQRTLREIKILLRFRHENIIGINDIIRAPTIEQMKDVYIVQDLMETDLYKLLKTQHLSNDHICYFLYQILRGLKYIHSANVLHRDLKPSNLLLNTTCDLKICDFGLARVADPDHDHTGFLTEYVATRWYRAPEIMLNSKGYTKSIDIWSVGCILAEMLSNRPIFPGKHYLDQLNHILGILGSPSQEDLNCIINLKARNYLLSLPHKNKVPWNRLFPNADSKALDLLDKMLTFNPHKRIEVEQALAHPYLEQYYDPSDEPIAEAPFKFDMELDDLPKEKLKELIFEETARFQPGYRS", "assay": "Inhibition of ERK2 (unknown origin) at 10 uM using myelin basic protein as substrate in presence of [gamma-33P]-ATP by scintillation counting analysis relative to control", "how_it_was_run": "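Radiometric kinase panel run by a contract lab. Kinase (5–10 mU) in 25 mM Tris pH 7.5, 0.02 mM EGTA, 0.66 mg/mL myelin basic protein, magnesium acetate and [γ-33P]-ATP (about 500 cpm/pmol). Started with Mg-ATP mix, 40 min at room temperature, stopped with 3% phosphoric acid. Spotted on P30 filters, washed in 75 mM phosphoric acid and methanol, scintillation counted. Mean ± SD of three independent experiments.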"}, "[6]": {"system": "HUVEC", "assay": "Antimigratory activity in HUVEC assessed as reduction in VEGF-induced cell migration at 2.5 uM measured after 24 hrs by wound healing assay relative to control", "assay_type": "functional", "conditions": "Homo sapiens", "how_it_was_run": "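Confluent HUVECs starved 12 h in M200 with 2% FBS, scratched with pipette tip; fresh M200 with 25 ng/mL VEGF plus vehicle, 2.5 μM sunitinib or compound (1, 2.5 μM); wound imaged at 0, 6, 12 and 24 h by inverted microscopy.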"}, "[7]": {"system": "HT-29", "assay": "Induction of apoptosis in human HT-29 cells assessed as early apoptotic cells at 1 uM after 24 hrs by Annexin V-FITC/propidium iodide staining based flow cytometric analysis (reference value: 1.9%)", "assay_type": "cell-based", "conditions": "ht-29, 24 h"}, "[8]": {"system": "HUVEC", "assay": "Antiangiogenic activity against HUVEC assessed as inhibition of cell proliferation measured […] by MTT assay", "assay_type": "functional, cell-based", "conditions": "Homo sapiens"}, "[9]": {"system": "HUVEC", "assay": "Antiinvasive activity in HUVEC assessed as inhibition of VEGF-induced cell invasion at 10 uM after 6 hrs by crystal violet staining based transwell assay relative to control", "assay_type": "functional", "conditions": "Homo sapiens", "how_it_was_run": "as §2"}, "[10]": {"assay": "Induction of apoptosis in human HT-29 cells assessed as viable cells at 5 uM after 24 hrs by Annexin V-FITC/propidium iodide staining based flow cytometric analysis (reference value: 80.8 to 81.1%)", "assay_type": "cell-based", "conditions": "read-out: Activity"}, "[11]": {"assay": "Induction of apoptosis in human HT-29 cells assessed as viable cells at 5 uM after 48 hrs by Annexin V-FITC/propidium iodide staining based flow cytometric analysis (reference value: 81.1%)", "assay_type": "cell-based", "conditions": "read-out: Activity"}, "[12]": {"system": "HT-29", "assay": "Induction of apoptosis in human HT-29 cells assessed as necrotic cells at 1 uM after 24 hrs by Annexin V-FITC/propidium iodide staining based flow cytometric analysis (reference value: 3.9%)", "assay_type": "cell-based", "conditions": "ht-29, 24 h"}, "[13]": {"system": "Aorta", "assay": "Inhibition of VEGF-induced capillary sprouting in Sprague-Dawley rat aortic ring at 20 uM treated for every 3 days for 7 days measured on day 7 by inverted microscopy relative to control", "assay_type": "functional", "how_it_was_run": "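Aortas from anesthetized Sprague-Dawley rats cut into 1-mm rings and embedded in Matrigel for 1 h at 37°C. Rings starved 1 day, then cultured in opti-MEM with 2.5% FBS and 30 ng/mL VEGF plus compound. Treatment renewed every 3 days for 7 days. Sprouting imaged on day 7 by inverted microscopy.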"}, "[14]": {"system": "HUVEC", "assay": "Antiangiogenic activity against VEGF-induced HUVEC assessed as inhibition of cell proliferation preincubated for 30 mins followed by VEGF addition measured after 24 hrs by MTT assay", "assay_type": "functional, cell-based", "conditions": "Homo sapiens", "how_it_was_run": "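HUVECs seeded 24 h, starved 16 h in M200 with 2% FBS, pretreated 30 min with compound at 0.1, 1, 10, 20 or 40 μM, then stimulated with VEGF (25 ng/mL) for 24 h; viability read by MTT; IC50 determined.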"}, "[15]": {"system": "HT-29", "assay": "Downregulation of HIF1-alpha expression in human HT-29 cells after 24 hrs by immunoblot analysis", "assay_type": "functional, cell-based"}, "[16]": {"system": "SW480", "assay": "Cytotoxicity against human SW480 cells assessed as reduction in cell growth after 72 hrs by MTT assay", "assay_type": "cell-based", "conditions": "SW480, 72 h"}, "[17]": {"assay": "Induction of apoptosis in VEGF-stimulated HUVEC assessed as viable cells at 10 uM after 24 hrs by Annexin V-FITC/propidium iodide staining based flow cytometric analysis (reference value: 69.6%)", "assay_type": "cell-based", "conditions": "human, read-out: Activity", "how_it_was_run": "as §1"}, "[18]": {"system": "HT-29", "assay": "Induction of apoptosis in human HT-29 cells assessed as early apoptotic cells at 5 uM after 24 hrs by Annexin V-FITC/propidium iodide staining based flow cytometric analysis (reference value: 1.9 to 5.3%)", "assay_type": "cell-based", "conditions": "ht-29, 24 h"}, "[19]": {"system": "HT-29", "assay": "Inhibition of Akt/mTOR signalling in human HT-29 cells assessed as reduction in STAT3 phosphorylation at Tyr705 residue incubated for 24 hrs by immunoblot analysis", "assay_type": "cell-based", "how_it_was_run": "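HT29 cells were exposed to the indicated concentrations for 24 h. Cell lysates were then immunoblotted for the phosphorylated proteins.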"}, "[20]": {"system": "HT-29", "assay": "Induction of apoptosis in human HT-29 cells assessed as late apoptotic cells at 5 uM after 48 hrs by Annexin V-FITC/propidium iodide staining based flow cytometric analysis (reference value: 12.3%)", "assay_type": "cell-based", "conditions": "ht-29, 48 h"}, "[21]": {"target": "Vascular endothelial growth factor receptor 2 (Homo sapiens) (UniProt P35968)", "sequence (P35968 whole entry)": "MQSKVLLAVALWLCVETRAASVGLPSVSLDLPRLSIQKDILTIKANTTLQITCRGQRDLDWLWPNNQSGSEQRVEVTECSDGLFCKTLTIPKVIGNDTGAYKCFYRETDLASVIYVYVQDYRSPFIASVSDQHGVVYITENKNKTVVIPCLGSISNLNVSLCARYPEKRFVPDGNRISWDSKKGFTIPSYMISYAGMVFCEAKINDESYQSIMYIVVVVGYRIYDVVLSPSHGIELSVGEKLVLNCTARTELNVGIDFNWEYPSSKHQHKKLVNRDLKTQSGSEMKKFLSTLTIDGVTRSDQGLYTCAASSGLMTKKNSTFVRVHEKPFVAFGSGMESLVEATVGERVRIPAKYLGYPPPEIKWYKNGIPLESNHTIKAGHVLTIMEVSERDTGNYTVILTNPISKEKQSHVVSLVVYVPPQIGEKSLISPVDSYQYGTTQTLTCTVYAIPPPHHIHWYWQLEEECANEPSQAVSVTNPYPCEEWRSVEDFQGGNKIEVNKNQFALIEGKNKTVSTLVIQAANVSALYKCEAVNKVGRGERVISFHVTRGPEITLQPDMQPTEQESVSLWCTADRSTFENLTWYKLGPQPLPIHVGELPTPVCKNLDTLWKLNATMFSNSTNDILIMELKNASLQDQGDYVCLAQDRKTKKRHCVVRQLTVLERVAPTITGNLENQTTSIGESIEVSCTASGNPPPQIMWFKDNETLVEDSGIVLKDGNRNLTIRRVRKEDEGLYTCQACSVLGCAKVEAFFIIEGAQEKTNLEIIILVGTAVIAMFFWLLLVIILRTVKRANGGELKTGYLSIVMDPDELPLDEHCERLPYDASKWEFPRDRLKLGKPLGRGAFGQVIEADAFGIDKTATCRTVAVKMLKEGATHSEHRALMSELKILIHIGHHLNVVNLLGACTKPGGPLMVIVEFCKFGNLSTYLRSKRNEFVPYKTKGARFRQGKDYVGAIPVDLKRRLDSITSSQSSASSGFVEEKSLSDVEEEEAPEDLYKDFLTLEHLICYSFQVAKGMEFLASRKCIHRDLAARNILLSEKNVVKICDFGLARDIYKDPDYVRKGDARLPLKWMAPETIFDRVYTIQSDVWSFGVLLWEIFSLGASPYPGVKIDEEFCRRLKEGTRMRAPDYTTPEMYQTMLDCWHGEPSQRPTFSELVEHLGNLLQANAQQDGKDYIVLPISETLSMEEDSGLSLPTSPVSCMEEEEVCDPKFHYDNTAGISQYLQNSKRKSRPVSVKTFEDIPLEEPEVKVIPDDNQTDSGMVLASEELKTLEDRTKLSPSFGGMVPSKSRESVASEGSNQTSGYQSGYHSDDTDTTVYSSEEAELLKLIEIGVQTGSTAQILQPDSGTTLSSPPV", "assay": "Inhibition of VEGFR2 in VEGF-stimulated HUVEC assessed as downregulation of Src phosphorylation at Tyr416 residue at 1 to 10 uM pre-incubated for 2 hrs followed by VEGF stimulation and measured after 15 mins by Western blot analysis", "assay_type": "cell-based"}, "[22]": {"system": "HUVEC", "assay": "Induction of apoptosis in VEGF-stimulated HUVEC assessed as PARP cleavage at 1 to 20 uM by Western blot analysis", "assay_type": "cell-based", "conditions": "human"}, "[23]": {"system": "HT-29", "assay": "Induction of apoptosis in human HT-29 cells assessed as late apoptotic cells at 5 uM after 72 hrs by Annexin V-FITC/propidium iodide staining based flow cytometric analysis (reference value: 12.3%)", "assay_type": "cell-based", "conditions": "ht-29, 72 h"}, "[24]": {"system": "HT-29", "assay": "Antiangiogenic activity against human HT-29 cells xenografted in mouse assessed as mean vessel density in tumour at 20 to 60 mg/kg, po administered every other day for 3 weeks measured at 20 days post-treatment", "assay_type": "functional"}},
  "note": "The source made the active and inactive calls. No cut-off for these calls is given here.",
  "data": [
    {"compound": "COc1ccc(NC(=O)c2cccc(/C=C3\\CC(=O)N(c4ccc(C)cc4)C3=O)c2)cc1", "values": [
      {"measurement": "Activity", "setting": "[1]", "value": 5.4, "unit": "%"},
      {"measurement": "Activity", "setting": "[2]", "value": 2.3, "unit": "%"},
      {"measurement": "Activity", "setting": "[3]", "value": 1.7, "unit": "%"},
      {"measurement": "inhibition at 5 µM", "setting": "[4]", "value": 40, "unit": "%"},
      {"measurement": "inhibition", "setting": "[5]", "value": "50 to 70", "unit": "%"},
      {"measurement": "inhibition at 2.5 µM", "setting": "[6]", "value": 60, "unit": "%"},
      {"measurement": "Activity", "setting": "[7]", "value": 1.3, "unit": "%"},
      {"measurement": "inhibition", "setting": "[8]", "value": "Dose-dependent effect"},
      {"measurement": "IC50", "setting": "[8]; 0.5 h", "value": 26.6, "unit": "µM"},
      {"measurement": "inhibition at 10 µM", "setting": "[9]", "value": 50, "unit": "%"},
      {"measurement": "viability at 24 h, 5 µM", "setting": "[10]", "value": "75.8 to 77.9", "unit": "%"},
      {"measurement": "viability at 48 h, 5 µM", "setting": "[11]", "value": 76.1, "unit": "%"},
      {"measurement": "Activity", "setting": "[12]", "value": 4.4, "unit": "%"},
      {"measurement": "inhibition at 20 µM", "setting": "[13]", "value": 95, "unit": "%"},
      {"measurement": "IC50", "setting": "[14]", "value": 8.56, "unit": "µM"},
      {"measurement": "inhibition", "setting": "[15]", "value": "Dose-dependent effect"},
      {"measurement": "IC50", "setting": "[16]", "value": 93, "unit": "µM"},
      {"measurement": "viability at 24 h, 10 µM", "setting": "[17]", "value": 72, "unit": "%"},
      {"measurement": "Activity", "setting": "[18]", "value": "1.2 to 5.4", "unit": "%"},
      {"measurement": "inhibition", "setting": "[19]", "value": "Dose-dependent effect"},
      {"measurement": "Activity", "setting": "[20]", "value": 13.1, "unit": "%"},
      {"measurement": "inhibition", "setting": "[21]", "value": "Active"},
      {"measurement": "Activity", "setting": "[22]", "value": "Non-Toxic"},
      {"measurement": "Activity", "setting": "[23]", "value": 12.5, "unit": "%"},
      {"measurement": "Activity", "setting": "[24]", "value": 5, "unit": "%"}
    ]}
  ]
}
